Insulin prom inh – TRM-6 insulin promoter activity inhibition; TRM-6 cells (human fetal islet line), insulin promoter-eGFP reporter, imaging; reporter expression induced with tamoxifen; inhibition, % at 2 µM; 130,000 compounds, 0.9% hits; AID 1273;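 active = inhibition above the mean plus 3 SD, with well images judged a real hit on visual review, cut at about 60% in these data, passing the limit was not always enough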
Ins promoter up – MIN6 insulin promoter up-regulation. MIN6 insulin promoter-GFP reporter, high-content imaging; hits give high values. z-score at 5 µM. 190,000 compounds, 0.3% hits. AID 1625;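 active = z-score above 3 at 5 µM with at least 500 cells counted in the well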
Autophagy mod – alters autophagy in cells; 190,000 compounds, 0.98% hits; MEF GFP-LC3 puncta imaging; test concentration mostly 10 µM; AID 463193; calls only at 10 µM (by protocol);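 active = percentage of spot-positive cells more than 3 SD above its plate mean, without a fluorescence outlier flag or 80% toxicity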;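 note: spot-positive cell cutoff set from DMSO-treated cells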
Dynein transport – dynein cargo transport inhibition. 3617.4 mouse cells, GR-EGFP nuclear translocation imaging; test concentration mostly 20 µM; stimulated with dexamethasone, 1 µM; hits give low values. z-score, hits read low. 220,000 compounds, 0.47% hits. AID 1381;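 active = plate z-score of nuclear minus cytoplasmic receptor signal below a set negative limit, without overly bright fluorescence or cell loss, cut at about -3.5 in these data, passing the limit was not always enough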;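 note: z-score of nuclear minus cytoplasmic ring GR-EGFP intensity difference per well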
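Also added: dexamethasone, 1.0 µM final. Medium: tet-free, stripped-serum medium. Detection: fixed, Hoechst-stained cells imaged at 10x for EGFP. Read-out: nuclear-to-cytoplasmic GR-EGFP distribution per well. Times: induction 48 h, compound 1 h, agonist 30 min.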
* = called active by the depositor; i = inactive; u = inconclusive; x = not tested or not shown; + = active, no number. The list is not random: actives were taken first. Their share in the collection is about 2%.

SMILES | Insulin prom inh | Ins promoter up | Autophagy mod | Dynein transport
CC1(C)C(CSc2nc3ccccc3[nH]2)C1(Cl)Cl (stereo not drawn) | x | x | i | 1.1
O=C(NCCc1ccccc1)c1nc2c(nnn2Cc2ccccc2Cl)c(=O)[nH]1 | -58 | x | i | -1.4
O=C(CN1CCCC1)Nc1ccccc1Sc1ccc(Cl)cc1 | -25 | -0.11 | i | 0.56
Cc1ccc(NC(=O)c2ccc(NCc3ccco3)c([N+](=O)[O-])c2)cc1Cl | x | -0.1 | + | -1.6
O=c1oc2ccccc2n1CCCCCn1c(=O)oc2ccccc21 | x | 0.08 | i | -0.82
C=CCOC(=O)c1cc(-c2ccc(/C=C3\C(=O)NC(=O)C(C#N)=C3C)o2)ccc1Cl | 13 | -0.76 | i | -4.4*
Cn1cc(Br)c(C(=O)Nc2c(F)c(F)c(F)c(F)c2F)n1 | 0 | 0.59 | i | 0.072
CCCOC(=O)c1cc(-c2ccc(/C=C3/C(=O)N(C)C(=O)C(C#N)=C3C)o2)ccc1Cl | -45 | x | i | -3.7*
CNCc1c(C)nn(-c2ccccc2)c1C | 50 | -0.28 | i | 1
Cc1ccc(-n2c(=O)[nH]c3c(C(N)=O)nc(CC(C)C)nc32)cc1 | 93* | 0.12 | i | 0.28
N#CCCN(C(=O)COC(=O)c1cccc(S(=O)(=O)Nc2ccc([N+](=O)[O-])cc2)c1)c1ccccc1 | 69* | 0.04 | i | -0.12
c1ccc2c(c1)N1CCCN=C1N2CCN1CCCCC1 | -78 | -1.1 | i | -0.3
Nc1nnnn1/N=C/c1cc(Cl)cc(Cl)c1OCc1ccc(Cl)cc1Cl | -31 | 1.1 | + | -0.55
COc1ccc(-c2csc(NC(=O)CSc3nc(C)nc4sc(C(=O)O)c(C)c34)n2)cc1 | x | 0.4 | x | -0.5
CC1=Nc2ccccc2/C1=C\c1nc(-c2ccc(C(F)(F)F)cc2)oc1O | -28 | 0.49 | u | -4.4
O=C(CS(=O)(=O)c1ccccc1)Nc1ccc(N2CCOCC2)cc1 | 62 | -0.49 | i | -0.43
CC(=O)NC(Cc1ccccc1C)C(=O)NC1CCN(C(=O)c2cccc(C)c2)CC1 (stereo not drawn) | 20 | x | i | -0.67
CN1CCc2c(sc3c2C(=O)NC(c2cn(Cc4ccccc4)c4ccccc24)N3)C1 (stereo not drawn) | -130 | -2.1 | + | 9.2
CC(C)(C)C(=O)Nc1ccc(S(=O)(=O)c2ccc(NC(=O)C(C)(C)C)cc2)cc1 | 75* | 0.37 | i | -1.5
O=P(c1ccccc1)(c1ccccc1)c1nc(-c2ccccc2)oc1NCc1ccccc1 | x | -1.1 | i | 1
O=C(COc1ccccc1-c1ccccc1)N/N=C/c1cccc2ccccc12 | -150 | -2.1 | + | 0.48
Cc1cc(N2CCN(S(=O)(=O)c3ccc4ccccc4c3)CC2)n2ncnc2n1 | x | -0.08 | + | -0.041
CC(C)CCN1CCN(Cc2cccc(C(F)(F)F)c2)CC1CCO (stereo not drawn) | x | x | i | 0.33
C=CCSc1nc(N)c2c(C)c(C)sc2n1 | x | x | i | 2
CCCCCC(=O)Nc1cccc(C2=NOC3(C2)C[C@@H](C(N)=O)N(C(=O)c2ccc(Cl)cc2)C3)c1 (stereo partly drawn) | x | 0.45 | x | -0.61
SMILES | Insulin prom inh | Ins promoter up | Autophagy mod | Dynein transport
CCOC(=O)c1sc(NC(=S)NC(=O)c2ccccc2)c(C(=O)OCC)c1C | 21 | -0.47 | + | 0.25
Cc1c(Nc2cc(Cl)c3nonc3c2[N+](=O)[O-])c(=O)n(-c2ccccc2)n1C | 100* | 0.23 | + | -6*
CC(C)c1nc2cc3ccccc3cc2[nH]1 | 86* | 0.51 | i | 1.1
NNC(=O)c1ccc(CSc2n[nH]c(=O)[nH]c2=O)cc1 | x | -0.1 | x | 0.19
CC(C)Cc1cc(C(=O)NCc2cccs2)no1 | 100* | x | i | -0.26
Cc1cc(N)n2ncc(-c3ccccc3)c2n1 | 87* | 0.35 | i | -0.57
COCCN(CCOC)Cc1cc(=O)oc2cc3c(cc12)CCC3 | 8 | 3.1* | i | 1.9
COc1ccc(/C=C/C(=O)C(C(N)=O)=C2SCCS2)cc1 | x | 0.66 | i | 3.1
CCn1c(SCC(=O)N/N=C(/C)c2ccncc2)nc2ccccc21 | x | -0.57 | x | 0.14
Cc1cc(CNC(=O)Cc2ccccc2)c2ccccc2n1 | -40 | -0.19 | + | -0.76
Cc1ccc(NC(=O)CSc2ccccn2)cc1S(=O)(=O)N1CCOCC1 | 74* | -0.98 | i | 0.14
c1ccc(Cn2nnc3c(N4CCCC4)ncnc32)cc1 | -50 | x | i | -0.9
COc1ccc(C2=NOC(C(=O)NCc3cccs3)C2)cc1OC (stereo not drawn) | x | -0.81 | i | 0.44
Cc1ccc2c(c1)c1c3n2CCCNC3CCC1 (stereo not drawn) | x | u | i | -1
Cc1ccc(-n2c(SCC(=O)N/N=C/c3c(C)nn(-c4ccccc4)c3C)nc3ccccc3c2=O)cc1 | x | 0.11 | + | 0.075
Cc1cc(C)n2nc(C(=O)Nc3ccc4c(c3)CCC4)nc2n1 | 5 | 0.1 | i | -1.1

Compound activity: PubChem BioAssay, several laboratories
